Measurements: ChEMBL document CHEMBL1773065, “Impact of the nature of the substituent at the 3-position of 4H-1,2,4-benzothiadiazine 1,1-dioxides on their opening activity toward ATP-sensitive potassium channels” (J Med Chem, 2011)
Active and inactive are the calls of the source. The calls are words filed in the database; no cut-off is given here.

How the values were obtained:
[1] = Inhibition of glucose induced insulin secretion from rat Pancreatic islet assessed as percentage of residual insulin release at 0.1 uM; assay type: functional
Summary of the method: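 Isolated rat pancreatic islets incubated with test drug in the presence of 16.7 mM glucose. Insulin release was measured and expressed as percentage of residual insulin release, given as mean ± SEM with number of determinations (n).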

[2] = Inhibition of glucose induced insulin secretion from rat Pancreatic islet assessed as percentage of residual insulin release at 50 uM; assay type: functional
Summary of the method: (§1)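 Isolated rat pancreatic islets incubated with 16.7 mM glucose and drug at 0.1–50 μM. Result is insulin release as a percentage of residual release, mean ± SEM (n).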

[3] = Inhibition of glucose induced insulin secretion from rat Pancreatic islet assessed as percentage of residual insulin release at 10 uM; assay type: functional; summary of the method: as §1
[4] = Inhibition of glucose induced insulin secretion from rat Pancreatic islet assessed as percentage of residual insulin release at 1 uM; assay type: functional; summary of the method: as §1
[5] = species: Rattus norvegicus; assay: Activation of ATP-sensitive potassium channel in extracellular calcium deprived and glucose evoked rat pancreatic islets assessed as reduction in 45Calcium outflow at 50 uM
[6] = species: Rattus norvegicus; assay: Activation of ATP-sensitive potassium channel in glucose and extracellular calcium evoked rat pancreatic islets assessed as reduction in 45Calcium outflow at 50 uM
[7] = species: Rattus norvegicus; assay: Activation of ATP-sensitive potassium channel in glucose and extracellular calcium evoked rat pancreatic islets assessed as decrease in insulin output at 50 uM; details: TDE = time-dependent effect
[8] = species: Rattus norvegicus; assay: Activation of ATP-sensitive potassium channel in rat aorta rings assessed as increased 86Rb outflow at 100 uM in presence of 10 uM ATP-sensitive potassium channel blocker glibenclamide; assay type: tissue-based
Summary of the method: (§2)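 Prelabeled rat aortic rings perifused throughout with or without 10 μM glibenclamide. Drug applied at 100 μM. Read-out is 86Rb outflow. Four to five individual experiments.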

[9] = species: Rattus norvegicus; assay: Activation of ATP-sensitive potassium channel in rat aorta rings assessed as increased 86Rb outflow at 100 uM in absence of ATP-sensitive potassium channel blocker glibenclamide; assay type: tissue-based; summary of the method: as §2
[10] = Myorelaxant effect in KCl-induced precontracted rat aorta ring VSMC; assay type: functional, tissue-based
Summary of the method: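 Rat aortic rings precontracted with 30 mM KCl. EC50 is the drug concentration giving 50% relaxation, mean ± SEM (n).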

[11] = Myorelaxant effect in Wistar rat uterus smooth muscle assessed as inhibition of contractions induced by bolus of oxytocin injected in superfusion system at 10 uM; assay type: functional; set-up: scale not given: the % may be the effect or the level left
Summary of the method: (§3)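 Uteri from fed Wistar rats (150–200 g) given diethylstilboestrol dipropionate i.m. the day before. Tissue superfused; after 30 min stabilization, 20 mU oxytocin boluses given every 10 min until contractions (AUC) were constant. Three or more boluses per drug concentration (10, 50, 100 μM). Mean AUC expressed as percentage of the drug-free response.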

[12] = Inhibition of glucose induced insulin secretion from rat Pancreatic islet assessed as percentage of residual insulin release; assay type: functional; summary of the method: as §1
[13] = Myorelaxant effect in Wistar rat uterus smooth muscle assessed as inhibition of contractions induced by bolus of oxytocin injected in superfusion system at 100 uM; assay type: functional; set-up: scale not given: the % may be the effect or the level left; summary of the method: as §3
[14] = Myorelaxant effect in Wistar rat uterus smooth muscle assessed as inhibition of contractions induced by bolus of oxytocin injected in superfusion system at 50 uM; assay type: functional; set-up: scale not given: the % may be the effect or the level left; summary of the method: as §3
[15] = Dissociation constant, pKa of the compound; assay type: physicochemical
Summary of the method: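 pKa determined by UV spectrophotometry at 25 °C. Spectra recorded in aqueous buffers from pH 5 to 12.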

[16] = Myorelaxant effect in Wistar rat uterus smooth muscle assessed as inhibition of contractions induced by continuous superfusion of oxytocin in presence of 1 uM ATP-sensitive potassium channel blocker glibenclamide; assay type: functional
Summary of the method: (§4)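 Rat uterus continuously superfused with 50 mU/L oxytocin. Mean of three contraction AUCs set as 100%, then drug added at increasing concentrations, with no glibenclamide or with 1 or 10 μM glibenclamide present continuously. EC50 is the concentration giving 50% residual contraction, mean ± SEM (n).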

[17] = Myorelaxant effect in Wistar rat uterus smooth muscle assessed as inhibition of contractions induced by continuous superfusion of oxytocin in absence ATP-sensitive potassium channel blocker glibenclamide; assay type: functional; summary of the method: as §4
[18] = Myorelaxant effect in Wistar rat uterus smooth muscle assessed as inhibition of contractions induced by continuous superfusion of oxytocin in presence of 10 uM ATP-sensitive potassium channel blocker glibenclamide; assay type: functional; summary of the method: as §4

SMILES	Activity [2]	Activity [3]	further results
CC(C)NC1=NS(=O)(=O)c2cc(Br)ccc2N1	6.7%	8.1%	Activity [1]: 91%
CC(C)SC1=NS(=O)(=O)c2cc(Cl)c(Cl)cc2N1	12.9%	70%	–
CC(C)SC1=NS(=O)(=O)c2ccc(Cl)cc2N1	44%	80.2%	–
COc1ccc2c(c1)S(=O)(=O)N=C(OC(C)C)N2	–	80.8%	–
CC(C)SC1=NS(=O)(=O)c2cc(Br)ccc2N1	47.3%	90.3%	–
CC(C)NC1=NS(=O)(=O)c2ccc(Cl)cc2N1	6.4%	7.5%	Activity [1]: 76.7%
CC(C)CC1=NS(=O)(=O)c2cc(Br)ccc2N1	–	61.8%	Activity [4]: 85.8%
CC(C)OC1=NS(=O)(=O)c2cc(F)ccc2N1	44.1%	87.5%	–
CC(C)CC1=NS(=O)(=O)c2cc(F)ccc2N1	–	75.3%	–
CC(C)NC1=NS(=O)(=O)c2ccccc2N1	–	34.9%	Activity [4]: 73.7%
COc1ccc2c(c1)S(=O)(=O)NC(NC(C)C)=N2	4.4%	8.5%	Activity [5]: inactive; Activity [6]: Active; Activity [7]: tde
CC(C)CC1=NS(=O)(=O)c2cc(Cl)ccc2N1	21%	43.2%	Activity [8]: inactive; Activity [9]: Active; EC50 [10]: 5.8 µM; Activity [11]: 73.9%; IC50 [12]: 5.8 µM; Activity [13]: 55%; Activity [14]: 64.7%; pKa [15]: 8.52
CC(SC1=NS(=O)(=O)c2cc(Cl)ccc2N1)c1ccccc1 (racemic)	–	–	EC50 [16]: 6.8 µM; EC50 [17]: 4.4 µM; EC50 [18]: 24.2 µM; EC50 [10]: 5.4 µM
O=S1(=O)N=C(SCc2ccccc2)Nc2ccc(Cl)cc21	–	–	EC50 [17]: 11.7 µM; EC50 [10]: 5.4 µM
CC(C)OC1=NS(=O)(=O)c2cc(Cl)c(Cl)cc2N1	–	73.7%	–
CC(C)SC1=NS(=O)(=O)c2cc(F)ccc2N1	55.1%	88.7%	–
